From the array DNA melting data of Ke et al. (doi:10.1101/2024.01.08.574731)

Experiments:
[1] = folding enthalpy; higher = less favourable; fluorescence melt of hairpins on a sequencing array, two-state fit; details: sodium 0.088 M
Procedure, shortened: (§1)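 Hairpins were imaged by Cy3 fluorescence on a sequenced MiSeq flow cell with annealed Cy3 and quencher oligos, in 50 mM Na-HEPES pH 8.0, 25 mM NaCl, in 2.5 °C steps up to 60 °C. Bootstrapped two-state fits of normalised signals gave melting temperature and folding enthalpy. Four replicates were combined by inverse variance, and fitted temperatures were raised by 9.35 °C to match UV melts.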

[2] = melting temperature; fluorescence melt of hairpins on a sequencing array, two-state fit, raised by 9.35 °C to match UV melts; details: sodium 0.088 M
Procedure, shortened: as §1

Row | Sequence | folding enthalpy [1] [kcal/mol] | Tm [2] [°C]
1 | GAGTCGCCGAAAGGCCTC (((..(((....)))))) | -12.2 | 29.3
2 | GAGTCGGGAAACCGGTTC ((..(((....)))..)) | -15.6 | 32.8
3 | GAGTCGGGAAACTGGCTC (((.(.(....).).))) | -25.8 | 43.4
4 | GAGTGAGAAATCACTC ((((((....)))))) | -34.3 | 53.7
5 | GAGTGAGCGAAAGCTCTC (((..(((....)))))) | -9.01 | 32.9
6 | GAGTGAGGAAACCCACTC (((((.(....).))))) | -33.8 | 44.5
7 | GAGTGCCGAAAGGCCTC (((.(((....)))))) | -17.7 | 56.8
8 | GAGTGCGAAAGCAAACTC ((((((....)))..))) | -20.8 | 47.2
9 | GAGTGCGAAAGCACCTC ((((((....))).))) | -10.3 | 54.8
10 | GAGTGCGAAAGCATGCTC ((((((....)))..))) | -15 | 43.4
11 | GAGTGCGGAAACGCGCTC (((.(((....))).))) | -31.7 | 66.1
12 | GAGTGGGGAAACCCGCTC (((.(((....))).))) | -35.8 | 55.6
13 | GAGTTAGCGAAAGCTCTC (((..(((....)))))) | -11.5 | 35.1
14 | GAGTTAGGAAACCAACTC (((((.(....).))))) | -32.5 | 35.4
15 | GAGTTAGGAAACTAACCC (.(((((....))))).) | -17.4 | 30.4
16 | GAGTTAGGAAACTAATTC ((.((((....)))).)) | -23.9 | 27.9
17 | GAGTTCCCGAAAGGGCTC (((..(((....)))))) | -18.3 | 34.1
18 | GAGTTGAAAAACTC (((((....))))) | -22 | 44.7
19 | GAGTTTGGAAACAAATTC ((.((((....)))).)) | -28.7 | 35.8
20 | GATAAACGAAAGTTGATC (((.(((....))).))) | -23.4 | 39.4
21 | GATAAAGCGAAAGCTATC (((..(((....)))))) | -14.2 | 33.1
22 | GATAACCCGAAAGGGATC (((..(((....)))))) | -17.8 | 28.9
23 | GATAACCGAAAGGTAATC (((.(((....))).))) | -21.2 | 40.2
24 | GATAACCGAAAGGTATC (((.(((....)))))) | -17.4 | 38.9

Row | Sequence | folding enthalpy [1] [kcal/mol] | Tm [2] [°C]
25 | GATAACGCGAAAGCGATC (((..(((....)))))) | -10.2 | 24.1
26 | GATAATGGAAACATTATC (((((((....))))))) | -43.9 | 48.4
27 | GATACAGGAAACTGTACC (.(((((....))))).) | -15.4 | 31.1
28 | GATACAGGAAACTGTGTC ((.((((....)))).)) | -25.9 | 44.9
29 | GATACCCGAAAGGGCATC (((.(((....))).))) | -18.8 | 49.5
30 | GATACCGAAAGGTATATC ((((((....)))..))) | -16.3 | 45.2
31 | GATACCGAAAGGTCATC ((((((....))).))) | -17 | 35.6
32 | GATACCGAAAGGTGAATC ((((((....)))..))) | -12.6 | 27.2
33 | GATACCGAAAGGTGTATC ((((((....)))..))) | -14.8 | 35.9
34 | GATACCGAAAGGTTAATC ((((((....)))..))) | -11.1 | 25.3
35 | GATACCGAAAGGTTGATC ((((((....)))..))) | -13.6 | 31.4
36 | GATACCGGAAACGGTGTC ((.((((....)))).)) | -28.8 | 52.1
37 | GATACGCGAAAGCGAATC (((.(((....))).))) | -21.6 | 49.4
38 | GATACGGGAAACCGCATC (((.(((....))).))) | -24.8 | 41.4
39 | GATACGGGAAACCGTACC (.(((((....))))).) | -15.7 | 32.1
40 | GATACGGGAAACCGTGTC ((.((((....)))).)) | -30.7 | 49.2
41 | GATACGGGAAACTGTGTC ((.((.(....).)).)) | -20.1 | 33.6
42 | GATACTGGAAACAGTACC (.(((((....))))).) | -15.7 | 33.1
43 | GATAGAGGAAACCCTATC (((((.(....).))))) | -20.3 | 30.8
44 | GATAGAGGAAACTCTACC (.(((((....))))).) | -12.6 | 23.5
45 | GATAGCGAAAGCTAAATC ((((((....)))..))) | -8.92 | 27.7
46 | GATAGCGAAAGCTGATC ((((((....))).))) | -13.2 | 38.9
47 | GATAGCGGAAACGCCATC (((.(((....))).))) | -15.5 | 35.1
48 | GATAGGCGAAAGCCAATC (((.(((....))).))) | -19 | 43

Row | Sequence | folding enthalpy [1] [kcal/mol] | Tm [2] [°C]
49 | GATAGGGGAAACCCTACC (.(((((....))))).) | -16.8 | 31.1
50 | GATAGGGGAAACCCTGTC ((.((((....)))).)) | -25.4 | 43.7
51 | GATATCGGAAACGACATC (((.(((....))).))) | -27.9 | 32.7
52 | GATATGGGAAACCATGTC ((.((((....)))).)) | -29 | 41.8
53 | GATATGGGAAACTATATC (((((.(....).))))) | -23.2 | 33.8
54 | GATCAAAAAATTGATC ((((((....)))))) | -17.5 | 32.4
55 | GATCAAAAATTTGATC ((((((....)))))) | -28.7 | 39
56 | GATCAAAATATTGATC ((((((....)))))) | -26.6 | 38.6
57 | GATCAAACCATTGATC ((((((....)))))) | -31.2 | 42.1
58 | GATCAAACCGTTGATC ((((((....)))))) | -30.6 | 42
59 | GATCAAACTATTGATC ((((((....)))))) | -30.1 | 40.3
60 | GATCAAACTGTTGATC ((((((....)))))) | -25.7 | 41
61 | GATCAAAGACTTGATC ((((((....)))))) | -25.1 | 39.2
62 | GATCAAAGCATTGATC ((((((....)))))) | -36.8 | 43.7
63 | GATCAAAGGATTGATC ((((((....)))))) | -19.1 | 40.9
64 | GATCAAAGGCTTGATC ((((((....)))))) | -31.5 | 41
65 | GATCAAAGGGTTGATC ((((((....)))))) | -28.3 | 39.1
66 | GATCAAATACTTGATC ((((((....)))))) | -33.2 | 39.9
67 | GATCAAATTGTTGATC ((((((....)))))) | -28.3 | 41.8
68 | GATCAACAAATTGATC ((((((....)))))) | -31.3 | 36.4
69 | GATCAACAAGTTGATC ((((((....)))))) | -34.2 | 51.8
70 | GATCAACAATTGATC ((((((...)))))) | -21.6 | 33.4
71 | GATCAACACCTTGATC ((((((....)))))) | -32.7 | 46.7
72 | GATCAACAGGTTGATC ((((((....)))))) | -36.2 | 51.4

Row | Sequence | folding enthalpy [1] [kcal/mol] | Tm [2] [°C]
73 | GATCAACATATTGATC ((((((....)))))) | -30.2 | 42.6
74 | GATCAACCCGTTGATC ((((((....)))))) | -42 | 53
75 | GATCAACCGAAAGGTATC (((..(((....)))))) | -12.1 | 25.6
76 | GATCAACCGATTGATC ((((((....)))))) | -32.6 | 41.5
77 | GATCAACCGTTGATC ((((((...)))))) | -38.1 | 41.1
78 | GATCAACGAGTTGATC ((((((....)))))) | -51 | 55.6
79 | GATCAACGCCTTGATC ((((((....)))))) | -26 | 46.1
80 | GATCAACGCTTTGATC ((((((....)))))) | -44.1 | 46.4
81 | GATCAACGTTTTGATC ((((((....)))))) | -30.4 | 42.8
82 | GATCAACTAGTTGATC ((((((....)))))) | -38.6 | 56.3
83 | GATCAACTCTTGATC ((((((...)))))) | -35.7 | 42.3
84 | GATCAACTCTTTGATC ((((((....)))))) | -37.5 | 45.1
85 | GATCAACTTTTGATC ((((((...)))))) | -30.7 | 43.2
86 | GATCAAGAATTTGATC ((((((....)))))) | -30.8 | 49
87 | GATCAAGAGTTGATC ((((((...)))))) | -24.8 | 37.8
88 | GATCAAGAGTTTGATC ((((((....)))))) | -29.6 | 41.4
89 | GATCAAGATGTTGATC ((((((....)))))) | -28 | 43.5
90 | GATCAAGCAGTTGATC ((((((....)))))) | -31.8 | 46.6
91 | GATCAAGCGCTTGATC ((((((....)))))) | -51.6 | 55.9
92 | GATCAAGGAAACTTGACC (.(((((....))))).) | -18.7 | 29.8
93 | GATCAAGGAAACTTGGTC ((.((((....)))).)) | -30.5 | 41.5
